Bioassay records: PubChem, several laboratories
Hep lipid drop: inhibitors of hepatocyte lipid droplet formation, primary screen, imaging, high-throughput imaging, BODIPY stain; AML12 mouse hepatocytes, oleate lipid droplets; inhibition, % at 6.5 µM; 240,000 compounds, 0.4% hits; AID 1656, 2009;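 active = lipid droplet intensity inhibited by at least 50%, with more than 500 cells counted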
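Material – AML12 mouse liver cells · Also added – oleate loading, 100 µM · Compound dosing – 6.5 µM single-point dosing · Times – overnight treatment with compound plus oleate · Measured by – fluorescence imaging, 20x objective, two fields per well · Read-out – percent inhibition of filter-corrected integrated lipid droplet intensity per well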
Arbovirus inh: antivirals against arbovirus infection, primary screen, cell-based, full library, 10K replicate subset. 200,000 compounds, 0.37% hits. inhibition, % at 10 µM. arbovirus infection cell-based antiviral screen; in the data active = inhibition above about 30%
Pf gametocyte: late stage P. falciparum gametocyte viability inhibitors, primary screen, ATP luminescence, HTS; inhibition, % at 10.9 µM; 150,000 compounds, 0.065% hits; AID 743093, 2013; P. falciparum stage V gametocytes, 24 h;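 active = inhibition above the mean plus 3 SD of compounds within the control limits, set per campaign, cut at about 38% in these data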;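 also: 0% = DMSO wells and 100% = medium only without gametocytes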
TNF necrop inh: inhibitors of TNF-alpha triggered necroptosis, primary screen, cell-based, Jurkat FADD-/-, single concentration. Jurkat FADD-/- TNF necroptosis rescue, ATP luminescence, 24 h; 0 = TNF only, 100 = no-TNF cells. activation (protection from cell death), % at 10 µM. 220,000 compounds, 0.068% hits. AID 463075, 2010;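 active = activation, meaning protection from cell death, of at least 50% relative to plate controls; inactive = activation below 50%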;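 also: necroptosis triggered by 40 ng/mL TNF-alpha added together with compound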
L929 necroptosis: inhibitors of zVAD-triggered necroptosis, primary screen, L929 cells; L929 zVAD necroptosis rescue, ATP luminescence, 24 h; with zVAD 60 µM; viability rescue, % at 10 µM; 220,000 compounds, 0.38% hits; AID 1377, 2008;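 active = activation, scaled between plate controls, above about 75%, limit read from the data; inactive = activation under that limit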;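 also: 0% = zVAD with DMSO and 100% = DMSO alone without zVAD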
zVAD death conf: inhibitors of zVAD-triggered necroptosis in L929, confirmation, L929 cells, duplicate runs; shares compounds with L929 necroptosis; L929 zVAD-induced necroptosis rescue, ATP luminescence, 24 h; activation (protection from necroptosis), % at 10 µM; 760 compounds, 16% hits; AID 463117, 2010;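 active = mean protection from necroptosis of at least 50% over duplicate tests; inactive = mean protection below 50%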;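 also: 0% = cells with zVAD alone and 100% = vehicle cells without zVAD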
* marks the source's active call; other numbers are inactive results; · = no result shown. Hits are enriched below; roughly 0.91% of the tested compounds scored in any of these assays.

SMILES	Hep lipid drop	Arbovirus inh	Pf gametocyte	TNF necrop inh	L929 necroptosis	zVAD death conf
COC(C(=O)Nc1ccc(F)cc1F)c1ccccc1 (configuration not stated)	4	8	·	97*	83*	40
CC(C)OC(=O)N(C)c1ccc(C(O)(C(F)(F)F)C(F)(F)F)cc1	-12	19	·	-2	77*	9
O=C(Nc1ccc2c(c1)OCO2)c1noc2c1CCCCC2	·	-9	·	2	80*	7
O=C1NCC(O)=C1C=Nc1ccccc1O	1	·	-6	14	77*	7
Cc1ccc(NC(=O)c2cc(-c3ccco3)nc3ccccc23)cc1S(=O)(=O)N1CCOCC1	6	-4	·	-2	77*	10
COc1ccc(CNC(=O)N2CCN(c3ccccc3OC)CC2)cc1	41	·	·	·	·	·
COc1ccc(C2CC(=O)N(CCCN(C)CCc3ccc(OC)c(OC)c3)C2)cc1 (configuration not stated)	-5	4	·	1	-1	·
Cc1cccnc1NC(=O)Nc1ccc(F)cc1	·	4	·	-1	82*	3
Nc1nc(SCC(=O)N2N=C3/C(=C/c4ccco4)CCCC3C2c2ccco2)n[nH]1 (configuration not stated)	-3	9	-15	-2	2	·
CC(C)c1nn2c(N)c(/C=C3\C=Nc4ccccc43)c(=O)nc2s1	-3	·	-10	3	0	·
O=c1cc(N2CCN(c3cccc(Cl)c3)CC2)[nH]c(=O)n1C1CCCCC1	·	-8	·	32	81*	44
O=C(CN(Cc1ccccc1Cl)C(=O)c1csnn1)NCc1ccccc1	-20	·	·	·	·	·
N=c1c(C(=O)NCCN2CCOCC2)cc2c(=O)n3ccccc3nc2n1Cc1ccc(F)cc1	-23	·	·	·	·	·
O=C(NCc1ccccn1)c1ccc(Cl)c(S(=O)(=O)N2CCOCC2)c1	13	·	·	·	·	·
Cc1nc(NCCOc2ccccc2)sc1C(=O)Nc1ccccc1	-21	·	9	1	3	·
COC(=O)c1ccc(COc2ccc(/C=N/Nc3cccc(C(=O)O)c3)cc2)cc1	12	·	0	-1	1	·
C=CCN(C(=O)c1csnn1)C(C(=O)NCc1ccc(F)cc1)c1ccccc1F (configuration not stated)	25	·	·	·	·	·
CCOc1ccc(CCNC(=O)COC(=O)c2ccc(C)c([N+](=O)[O-])c2)cc1OCC	24	·	·	·	·	·
CCCCc1ccc(N=N/C(C(=O)Nc2ccccc2OC)=C(/C)O)cc1	-2	7	·	1	1	·
Oc1ccc(-c2csc(Nc3ccccn3)n2)cc1	-5	·	7	·	·	·
NC(=O)C1CCN(S(=O)(=O)Cc2ccccc2Cl)CC1	6	-2	-3	0	8	·
CCCc1cc(=O)[nH]c(SCC(=O)N2CCN(S(=O)(=O)c3ccccc3)CC2)n1	5	4	-15	2	1	·
CCCNC(=O)C(Cc1ccc(C(F)(F)F)cc1)NC(=O)c1ccc(C#N)cc1 (configuration not stated)	·	·	18	·	·	·
COc1ccc(N(CC(=O)N2CCN(c3ccc(Cl)cc3)CC2)S(=O)(=O)c2c(C)n[nH]c2C)cc1	11	13	17	1	2	·
CCCCC(=O)Nc1ccc(NCc2ccc(C)s2)cc1	-12	·	·	·	·	·
SMILES	Hep lipid drop	Arbovirus inh	Pf gametocyte	TNF necrop inh	L929 necroptosis	zVAD death conf
COc1cccc(NC(=O)c2cncs2)c1	0	·	·	·	·	·
O=C(NCc1ccncc1)C(=O)NC1CC1	-1	8	·	0	2	·
C(=N\Nc1ncnc2sc3c(c12)CCC3)/c1cccs1	·	-31	-7	-14	81*	40
CCN(CC)CC(=O)Nc1ccc2c(c1)N(C(=O)CN(CC)CC)c1ccccc1CC2	-10	-3	-3	1	0	·
COc1cc(-c2cc(=O)c3c(O)c(OC)c(OC)cc3o2)cc(OC)c1O	-14	·	·	-16	77*	10
O=C(COC(=O)c1ccc(O)cc1)Nc1ccc(OC(F)F)cc1	-6	-1	16	2	77*	36
CCN1CCN(CC(=O)Nc2ccc(S(=O)(=O)N3C(C)CCCC3C)cc2)CC1 (configuration not stated)	0	·	·	·	·	·
O=C(CCl)Nc1cc(SCC(O)CO)cc([N+](=O)[O-])c1 (configuration not stated)	-96	-1	-29	-12	81*	77*
